In ChEMBL document CHEMBL3272149, “Synthesis and antibacterial activity of some derivatives of tolypomycinone. Relationship between structure and activity in ansamycins” (J Med Chem, 1977):
≈ marks a conversion by molar mass, not a printed value.

Columns and labels:
Assay type in all cases: functional
[1] = tested on: Staphylococcus aureus; experiment: Antibacterial activity against Staphylococcus aureus 209 P(FDA) assessed as inhibition of visible growth after 24 hrs by serial dilution method
[2] = tested on: Klebsiella pneumoniae; experiment: Antibacterial activity against Klebsiella pneumoniae Ottaviani assessed as inhibition of visible growth after 24 hrs by serial dilution method
[3] = tested on: Escherichia coli; experiment: Antibacterial activity against Escherichia coli MC/35 assessed as inhibition of visible growth after 24 hrs by serial dilution method; conditions: MC/35, 24 h
[4] = tested on: Salmonella enterica subsp. enterica serovar Paratyphi B; experiment: Antibacterial activity against Salmonella paratyphi B 0248 K assessed as inhibition of visible growth after 24 hrs by serial dilution method
Method in brief: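 Broth tube serial dilution in Brain Heart Infusion medium; inoculum 10^6 cells/mL; incubation 24 h at 35 °C; MIC taken as the lowest antibiotic concentration that prevented visible growth.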

SMILES	MIC [1] [µg/mL]	MIC [2] [µg/mL]	MIC [3] [µg/mL]	MIC [4] [µg/mL]
CO[C@H]1/C=C/O[C@@]2(C)Oc3c(C)c(O)c4c(c3C2=O)C(=O)C=C(NC(=O)C(C)CC(=O)[C@@H]2C[C@@H]2[C@H](O)[C@@H](C)[C@@H](O)[C@@H](C)[C@H](OC(C)=O)[C@@H]1C)C4=O (some centres not stated)	0.5 (≈ 0.702 µM)			
CO[C@H]1/C=C/O[C@@]2(C)Oc3c(C)c(O)c4c(c3C2=O)C(=O)C(NCCc2ccc(O)cc2)=C(NC(=O)/C(C)=C\C(=O)[C@@H]2C[C@@H]2[C@H](O)[C@@H](C)[C@@H](O)[C@@H](C)[C@H](OC(C)=O)[C@@H]1C)C4=O	< 0.005	> 100	> 100	> 50
CO[C@H]1/C=C/O[C@@]2(C)Oc3c(C)c(O)c4c(c3C2=O)C(=O)C(NCCCN(C)C)=C(NC(=O)/C(C)=C\C(=O)[C@@H]2C[C@@H]2[C@H](O)[C@@H](C)[C@@H](O)[C@@H](C)[C@H](OC(C)=O)[C@@H]1C)C4=O	0.025 (≈ 0.0309 µM)	50 (≈ 61.7 µM)	12 (≈ 14.8 µM)	12 (≈ 14.8 µM)
COC(CCNC1=C2NC(=O)/C(C)=C\C(=O)[C@@H]3C[C@@H]3[C@H](O)[C@@H](C)[C@@H](O)[C@@H](C)[C@H](OC(C)=O)[C@H](C)[C@@H](OC)/C=C/O[C@@]3(C)Oc4c(C)c(O)c(c(c4C3=O)C1=O)C2=O)OC	0.005 (≈ 0.00605 µM)	50 (≈ 60.5 µM)	25 (≈ 30.2 µM)	25 (≈ 30.2 µM)
CNC1=C2NC(=O)C(C)(NC)CC(=O)[C@@H]3C[C@@H]3[C@H](O)[C@@H](C)[C@@H](O)[C@@H](C)[C@H](OC(C)=O)[C@H](C)[C@@H](OC)/C=C/O[C@@]3(C)Oc4c(C)c(O)c(c(c4C3=O)C1=O)C2=O (some centres not stated)	0.005 (≈ 0.00649 µM)	> 100	> 100	50 (≈ 64.9 µM)
CO[C@H]1/C=C/O[C@@]2(C)Oc3c(C)c(O)c4c(c3C2=O)C(=O)C(NCc2ccn(C)c2)=C(NC(=O)/C(C)=C\C(=O)[C@@H]2C[C@@H]2[C@H](O)[C@@H](C)[C@@H](O)[C@@H](C)[C@H](OC(C)=O)[C@@H]1C)C4=O	0.005 (≈ 0.00611 µM)	12 (≈ 14.7 µM)	12 (≈ 14.7 µM)	12 (≈ 14.7 µM)
CO[C@H]1/C=C/O[C@@]2(C)Oc3c(C)c(O)c4c(c3C2=O)C(=O)C(NCc2ccc3c(c2)OCO3)=C(NC(=O)/C(C)=C\C(=O)[C@@H]2C[C@@H]2[C@H](O)[C@@H](C)[C@@H](O)[C@@H](C)[C@H](OC(C)=O)[C@@H]1C)C4=O	< 0.005	> 100	> 100	100 (≈ 116 µM)
CO[C@H]1/C=C/O[C@@]2(C)Oc3c(C)c(O)c4c(c3C2=O)C(=O)C(NCCCN2CCN(C)CC2)=C(NC(=O)/C(C)=C\C(=O)[C@@H]2C[C@@H]2[C@H](O)[C@@H](C)[C@@H](O)[C@@H](C)[C@H](OC(C)=O)[C@@H]1C)C4=O	0.025 (≈ 0.0289 µM)	25 (≈ 28.9 µM)	12 (≈ 13.9 µM)	3 (≈ 3.47 µM)
CNC1=C2NC(=O)C(C)CC(=O)[C@@H]3C[C@@H]3[C@H](O)[C@@H](C)[C@@H](O)[C@@H](C)[C@H](OC(C)=O)[C@H](C)[C@@H](OC)/C=C/O[C@@]3(C)Oc4c(C)c(O)c(c(c4C3=O)C1=O)C2=O (some centres not stated)	0.5 (≈ 0.675 µM)			
CO[C@H]1/C=C/O[C@@]2(C)Oc3c(C)c(O)c4c(c3C2=O)C(=O)C(N(C)C)=C(NC(=O)/C(C)=C\C(=O)[C@@H]2C[C@@H]2[C@H](O)[C@@H](C)[C@@H](O)[C@@H](C)[C@H](OC(C)=O)[C@@H]1C)C4=O	0.025 (≈ 0.0332 µM)	100 (≈ 133 µM)	50 (≈ 66.4 µM)	100 (≈ 133 µM)
CO[C@H]1/C=C/O[C@@]2(C)Oc3c(C)c(O)c4c(c3C2=O)C(=O)C(NCCN(C)C)=C(NC(=O)/C(C)=C\C(=O)[C@@H]2C[C@@H]2[C@H](O)[C@@H](C)[C@@H](O)[C@@H](C)[C@H](OC(C)=O)[C@@H]1C)C4=O	< 0.005	25 (≈ 31.4 µM)	6 (≈ 7.54 µM)	12 (≈ 15.1 µM)
CO[C@H]1/C=C/O[C@@]2(C)Oc3c(C)c(O)c4c(c3C2=O)C(=O)C(NCCc2ccccn2)=C(NC(=O)/C(C)=C\C(=O)[C@@H]2C[C@@H]2[C@H](O)[C@@H](C)[C@@H](O)[C@@H](C)[C@H](OC(C)=O)[C@@H]1C)C4=O	< 0.005	25 (≈ 30.1 µM)	6 (≈ 7.23 µM)	12 (≈ 14.5 µM)
CNC1=C2NC(=O)/C(C)=C\C(=O)[C@@H]3C[C@@H]3[C@H](O)[C@@H](C)[C@@H](O)[C@@H](C)[C@H](OC(C)=O)[C@H](C)[C@@H](OC)/C=C/O[C@@]3(C)Oc4c(C)c(O)c(c(c4C3=O)C1=O)C2=O	0.005 (≈ 0.00677 µM)	25 (≈ 33.8 µM)	50 (≈ 67.7 µM)	12 (≈ 16.2 µM)
COC1/C=C/OC2(C)Oc3c(C)c(O)c4c(c3C2=O)C(=O)C=C(NC(=O)/C(C)=C\C(=O)C2CC2C(O)C(C)C(O)C(C)C(OC(C)=O)C1C)C4=O (configuration not stated) [TOLYPOMYCINONE]	0.5 (≈ 0.704 µM)			
CO[C@H]1/C=C/O[C@@]2(C)Oc3c(C)c(O)c4c(c3C2=O)C(=O)C(NCC2CCCO2)=C(NC(=O)/C(C)=C\C(=O)[C@@H]2C[C@@H]2[C@H](O)[C@@H](C)[C@@H](O)[C@@H](C)[C@H](OC(C)=O)[C@@H]1C)C4=O (some centres not stated)	0.005 (≈ 0.00618 µM)	25 (≈ 30.9 µM)	6 (≈ 7.42 µM)	12 (≈ 14.8 µM)
CO[C@H]1/C=C/O[C@@]2(C)Oc3c(C)c(O)c4c(c3C2=O)C(=O)C(NCc2cccnc2)=C(NC(=O)/C(C)=C\C(=O)[C@@H]2C[C@@H]2[C@H](O)[C@@H](C)[C@@H](O)[C@@H](C)[C@H](OC(C)=O)[C@@H]1C)C4=O	< 0.005	25 (≈ 30.6 µM)	6 (≈ 7.35 µM)	12 (≈ 14.7 µM)
CO[C@H]1/C=C/O[C@@]2(C)Oc3c(C)c(O)c4c(c3C2=O)C(=O)C(NCCNc2ccc([N+](=O)[O-])cn2)=C(NC(=O)/C(C)=C\C(=O)[C@@H]2C[C@@H]2[C@H](O)[C@@H](C)[C@@H](O)[C@@H](C)[C@H](OC(C)=O)[C@@H]1C)C4=O	< 0.025	> 50	> 50	> 50
CO[C@H]1/C=C/O[C@@]2(C)Oc3c(C)c(O)c4c(c3C2=O)C(=O)C(NCCc2c[nH]cn2)=C(NC(=O)/C(C)=C\C(=O)[C@@H]2C[C@@H]2[C@H](O)[C@@H](C)[C@@H](O)[C@@H](C)[C@H](OC(C)=O)[C@@H]1C)C4=O	0.05 (≈ 0.0611 µM)	12 (≈ 14.7 µM)	50 (≈ 61.1 µM)	12 (≈ 14.7 µM)
CO[C@H]1/C=C/O[C@@]2(C)Oc3c(C)c(O)c4c(c3C2=O)C(=O)C(NCc2ccc(N(C)C)cc2)=C(NC(=O)/C(C)=C\C(=O)[C@@H]2C[C@@H]2[C@H](O)[C@@H](C)[C@@H](O)[C@@H](C)[C@H](OC(C)=O)[C@@H]1C)C4=O	< 0.005	12 (≈ 14 µM)	23 (≈ 26.8 µM)	12 (≈ 14 µM)
CO[C@H]1/C=C/O[C@@]2(C)Oc3c(C)c(O)c4c(c3C2=O)C(=O)C(NCc2ccsc2)=C(NC(=O)/C(C)=C\C(=O)[C@@H]2C[C@@H]2[C@H](O)[C@@H](C)[C@@H](O)[C@@H](C)[C@H](OC(C)=O)[C@@H]1C)C4=O	< 0.005	100 (≈ 122 µM)	12 (≈ 14.6 µM)	12 (≈ 14.6 µM)
CO[C@H]1/C=C/O[C@@]2(C)Oc3c(C)c(O)c4c(c3C2=O)/C(=N/[C@@H]2CC[C@@H](O)O[C@H]2C)C=C(NC(=O)/C(C)=C\C(=O)[C@@H]2C[C@@H]2[C@H](O)[C@@H](C)[C@@H](O)[C@@H](C)[C@H](OC(C)=O)[C@@H]1C)C4=O	0.025 (≈ 0.0304 µM)	100 (≈ 122 µM)	> 100	> 100
CO[C@H]1/C=C/O[C@@]2(C)Oc3c(C)c(O)c4c(c3C2=O)C(=O)C(NCC2CCCN(C)C2)=C(NC(=O)/C(C)=C\C(=O)[C@@H]2C[C@@H]2[C@H](O)[C@@H](C)[C@@H](O)[C@@H](C)[C@H](OC(C)=O)[C@@H]1C)C4=O (some centres not stated)	0.025 (≈ 0.0299 µM)	12 (≈ 14.4 µM)	12 (≈ 14.4 µM)	12 (≈ 14.4 µM)
CO[C@H]1/C=C/O[C@@]2(C)Oc3c(C)c(O)c4c(c3C2=O)C(=O)C(NCCN2CCN(C)CC2)=C(NC(=O)/C(C)=C\C(=O)[C@@H]2C[C@@H]2[C@H](O)[C@@H](C)[C@@H](O)[C@@H](C)[C@H](OC(C)=O)[C@@H]1C)C4=O	0.025 (≈ 0.0294 µM)	12 (≈ 14.1 µM)	25 (≈ 29.4 µM)	6 (≈ 7.05 µM)
CO[C@H]1/C=C/O[C@@]2(C)Oc3c(C)c(O)c4c(c3C2=O)C(=O)C(NCc2ccncc2)=C(NC(=O)/C(C)=C\C(=O)[C@@H]2C[C@@H]2[C@H](O)[C@@H](C)[C@@H](O)[C@@H](C)[C@H](OC(C)=O)[C@@H]1C)C4=O	0.005 (≈ 0.00613 µM)	100 (≈ 123 µM)	25 (≈ 30.6 µM)	12 (≈ 14.7 µM)
CO[C@H]1/C=C/O[C@@]2(C)Oc3c(C)c(O)c4c(O)c(c(/C=N/N5CCN(C)CC5)c(O)c4c3C2=O)NC(=O)/C(C)=C\C=C\[C@H](C)[C@H](O)[C@@H](C)[C@@H](O)[C@@H](C)[C@H](OC(C)=O)[C@@H]1C [RIFAMPIN]	0.025 (≈ 0.0304 µM)	25 (≈ 30.4 µM)	6 (≈ 7.29 µM)	12 (≈ 14.6 µM)
CO[C@H]1/C=C/O[C@@]2(C)Oc3c(C)c(O)c4c(c3C2=O)C(=O)C(NCc2ccccc2)=C(NC(=O)/C(C)=C\C(=O)[C@@H]2C[C@@H]2[C@H](O)[C@@H](C)[C@@H](O)[C@@H](C)[C@H](OC(C)=O)[C@@H]1C)C4=O	< 0.005			
CO[C@H]1/C=C/O[C@@]2(C)Oc3c(C)c(O)c4c(c3C2=O)C(=O)C(NC2CCCCC2)=C(NC(=O)/C(C)=C\C(=O)[C@@H]2C[C@@H]2[C@H](O)[C@@H](C)[C@@H](O)[C@@H](C)[C@H](OC(C)=O)[C@@H]1C)C4=O	0.25 (≈ 0.31 µM)			
CO[C@H]1/C=C/O[C@@]2(C)Oc3c(C)c(O)c4c(c3C2=O)C(=O)C(NCCCN2CCC(=O)C2)=C(NC(=O)/C(C)=C\C(=O)[C@@H]2C[C@@H]2[C@H](O)[C@@H](C)[C@@H](O)[C@@H](C)[C@H](OC(C)=O)[C@@H]1C)C4=O	0.005 (≈ 0.00588 µM)		50 (≈ 58.8 µM)	25 (≈ 29.4 µM)
CO[C@H]1/C=C/O[C@@]2(C)Oc3c(C)c(O)c4c(c3C2=O)C(=O)C(NCc2ccccc2)=C(NC(=O)C(C)(NCc2ccccc2)CC(=O)[C@@H]2C[C@@H]2[C@H](O)[C@@H](C)[C@@H](O)[C@@H](C)[C@H](OC(C)=O)[C@@H]1C)C4=O (some centres not stated)	0.25 (≈ 0.271 µM)			
